According to ChEMBL document CHEMBL1140959, “Inhibition of PDGFR tyrosine kinase activity by a series of novel N-(3-(4-(pyridin-3-yl)-1H-imidazol-2-ylamino)phenyl)amides: a SAR study on the bioisosterism of pyrimidine and imidazole” (Eur J Med Chem, 2008):
The source made the active and inactive calls. The rule behind the calls is not given here.

Key:
[1] = molecular target: Platelet-derived growth factor receptor (Mus musculus) (UniProt P05622+P26618); assay: Inhibition of PDGFR autophosphorylation in mouse Swiss 3T3 fibroblast up to 10 ug/ml by immunoblotting
Summary of the method: (§1)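 PDGFR autophosphorylation in Swiss 3T3 cells was assayed by a previously described method. IC50 was fitted to a six-concentration curve, with duplicate or triplicate determinations.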

[2] = molecular target: Receptor-type tyrosine-protein kinase FLT3 (Homo sapiens) (UniProt P36888); assay: Inhibition of FLT3 autophosphorylation in human EOL1 cells up to 10 ug/ml by immunoblotting; assay type: cell-based
Sequence of Receptor-type tyrosine-protein kinase FLT3 (Homo sapiens) (P36888 whole entry): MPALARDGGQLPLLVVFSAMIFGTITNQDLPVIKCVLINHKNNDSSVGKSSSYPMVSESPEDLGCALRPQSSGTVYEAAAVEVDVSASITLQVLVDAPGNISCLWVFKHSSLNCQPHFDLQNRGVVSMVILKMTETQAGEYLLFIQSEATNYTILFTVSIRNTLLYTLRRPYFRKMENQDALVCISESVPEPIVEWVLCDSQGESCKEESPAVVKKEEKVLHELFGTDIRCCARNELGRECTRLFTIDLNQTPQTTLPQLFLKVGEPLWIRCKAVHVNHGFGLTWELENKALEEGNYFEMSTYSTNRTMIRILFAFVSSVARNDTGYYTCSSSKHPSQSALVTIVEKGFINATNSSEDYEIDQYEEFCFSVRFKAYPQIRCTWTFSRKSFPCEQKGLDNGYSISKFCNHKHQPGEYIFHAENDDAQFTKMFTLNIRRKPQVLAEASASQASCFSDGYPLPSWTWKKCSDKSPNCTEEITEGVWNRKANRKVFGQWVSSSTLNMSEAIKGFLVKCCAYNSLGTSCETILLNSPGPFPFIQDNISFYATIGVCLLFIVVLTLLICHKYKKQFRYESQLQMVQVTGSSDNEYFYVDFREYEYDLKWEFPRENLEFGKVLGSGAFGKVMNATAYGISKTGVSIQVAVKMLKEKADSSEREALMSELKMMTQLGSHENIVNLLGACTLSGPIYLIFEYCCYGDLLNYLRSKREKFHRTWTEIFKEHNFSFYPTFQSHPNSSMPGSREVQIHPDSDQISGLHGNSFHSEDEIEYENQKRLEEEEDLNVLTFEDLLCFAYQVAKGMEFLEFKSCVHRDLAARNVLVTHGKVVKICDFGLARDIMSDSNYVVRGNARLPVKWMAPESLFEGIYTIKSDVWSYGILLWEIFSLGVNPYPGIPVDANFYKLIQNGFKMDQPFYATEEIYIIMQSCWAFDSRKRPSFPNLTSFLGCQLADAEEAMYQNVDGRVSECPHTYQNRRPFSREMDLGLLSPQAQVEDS

[3] = molecular target: Platelet-derived growth factor receptor (Mus musculus, UniProt P05622+P26618); assay: Inhibition of PDGFR autophosphorylation in mouse Swiss 3T3 fibroblast by immunoblotting; summary of the method: as §1
FLT3 (Homo sapiens) = assay: Inhibition of FLT3 autophosphorylation in human EOL-1 cells up to 10 ug/ml by immunoblotting

| Activity [1] | Activity [2] | IC50 [3] [nM] | Activity (FLT3 (Homo sapiens)) | SMILES |
| --- | --- | --- | --- | --- |
| – | – | > 10000 | – | Cc1ccc(NC(=O)c2ccccc2)cc1Nc1nc(-c2ccncc2)c[nH]1 |
| – | – | 6500 | – | CN1CCN(Cc2ccc(C(=O)Nc3cccc(Nc4nc(-c5cccnc5)c[nH]4)c3)cc2)CC1 |
| inactive | inactive | – | – | Nc1cccc(Nc2nc(-c3cccnc3)c[nH]2)c1 |
| – | – | 600 | – | Cc1ccc(NC(=O)c2ccccc2C)cc1Nc1nc(-c2cccnc2)c[nH]1 |
| – | – | 200 | – | Cc1ccc(C(=O)Nc2cccc(Nc3nc(-c4cccnc4)c[nH]3)c2)cc1 |
| – | – | 7100 | – | Cc1ccc(NC(=O)c2ccccc2)cc1Nc1nc(-c2ccccc2)c[nH]1 |
| – | – | 300 | – | CCc1ccc(NC(=O)c2cccc(C)c2)cc1Nc1nc(-c2cccnc2)c[nH]1 |
| – | inactive | 1800 | inactive | Cc1ccc(NC(=O)c2ccncc2)cc1Nc1nc(-c2cccnc2)c[nH]1 |
| – | – | 2200 | – | Cc1cccc(C(=O)Nc2ccc(C)c(Nc3nc(-c4cccnc4)c[nH]3)c2)c1 |
| – | inactive | 200 | inactive | Cc1ccc(C(=O)Nc2ccc(C)c(Nc3nc(-c4cccnc4)c[nH]3)c2)cc1 |
| – | – | 1600 | – | CCc1ccc(NC(=O)c2ccccc2C)cc1Nc1nc(-c2cccnc2)c[nH]1 |
| – | – | 6500 | – | CCc1ccc(NC(=O)c2ccc(C)cc2)cc1Nc1nc(-c2cccnc2)c[nH]1 |
| – | – | 100 | – | Cc1ccc(NC(=O)c2ccccc2)cc1Nc1nccc(-c2cccnc2)n1 |
| – | inactive | 400 | inactive | Cc1ccc(NC(=O)c2ccc(Cl)cc2)cc1Nc1nc(-c2cccnc2)c[nH]1 |
| inactive | inactive | > 30000 | – | Cc1ccc(NC(=O)c2ccc(N)cc2)cc1Nc1nc(-c2cccnc2)c[nH]1 |
| inactive | inactive | > 30000 | – | Cc1ccc(NC(=O)c2ccc([N+](=O)[O-])cc2)cc1Nc1nc(-c2cccnc2)c[nH]1 |
| inactive | inactive | – | – | O=[N+]([O-])c1cccc(Nc2nc(-c3cccnc3)c[nH]2)c1 |
| – | – | 300 | – | Cc1cccc(C(=O)Nc2cccc(Nc3nc(-c4cccnc4)c[nH]3)c2)c1 |
| – | – | 5900 | – | CC(=O)Nc1ccc(C)c(Nc2nc(-c3cccnc3)c[nH]2)c1 |
| inactive | inactive | > 30000 | – | COc1ccc(C(=O)Nc2ccc(C)c(Nc3nc(-c4cccnc4)c[nH]3)c2)cc1 |
| – | inactive | 300 | inactive | Cc1ccc(NC(=O)c2ccccc2)cc1Nc1nc(-c2cccnc2)c[nH]1 |
| – | – | 600 | – | Cc1ccccc1C(=O)Nc1cccc(Nc2nc(-c3cccnc3)c[nH]2)c1 |
| – | – | 4700 | – | CCc1ccc(NC(=O)c2ccccc2)cc1Nc1nc(-c2cccnc2)c[nH]1 |

Second part, the compound before the results:

| SMILES | Activity [1] | Activity [2] | IC50 [3] [nM] | Activity (FLT3 (Homo sapiens)) |
| --- | --- | --- | --- | --- |
| Cc1ccc(N)cc1Nc1nc(-c2ccncc2)c[nH]1 | inactive | inactive | – | – |
| Cc1ccc(NC(=O)c2ccc(CN3CCN(C)CC3)cc2)cc1Nc1nc(-c2ccccc2)c[nH]1 | – | – | > 10000 | – |
| CCCCCCCCCCc1ccc(C(=O)Nc2ccc(C)c(Nc3nc(-c4cccnc4)c[nH]3)c2)cc1 | inactive | inactive | > 10000 | – |
| COc1cc(C(=O)Nc2ccc(C)c(Nc3nc(-c4cccnc4)c[nH]3)c2)cc(OC)c1OC | inactive | inactive | > 10000 | – |
| Cc1ccc([N+](=O)[O-])cc1Nc1nc(-c2ccccc2)c[nH]1 | inactive | inactive | – | – |
| Cc1ccc(NC(=O)c2ccc(CN3CCN(C)CC3)cc2)cc1Nc1nc(-c2ccncc2)c[nH]1 | – | – | > 10000 | – |
| Cc1ccc(NC(=O)c2ccc(CN3CCN(C)CC3)cc2)cc1Nc1nc(-c2cccnc2)c[nH]1 | inactive | inactive | > 10000 | – |
| Cc1ccc(NC(=O)c2ccc(CN3CCN(C)CC3)cc2)cc1Nc1nccc(-c2cccnc2)n1 [IMATINIB] | – | – | 300 | – |
| Cc1ccc([N+](=O)[O-])cc1Nc1nc(-c2ccncc2)c[nH]1 | inactive | inactive | – | – |
| Cc1ccc([N+](=O)[O-])cc1Nc1nc(-c2cccnc2)c[nH]1 | inactive | inactive | – | – |
| Cc1ccc(N)cc1Nc1nc(-c2ccccc2)c[nH]1 | inactive | inactive | – | – |
| CC(=O)Nc1ccc(C)c(Nc2nccc(-c3cccnc3)n2)c1 | – | – | 50000 | – |
| Cc1ccc(N)cc1Nc1nc(-c2cccnc2)c[nH]1 | inactive | inactive | – | – |
| CC(=O)Nc1ccc(C)c(Nc2nc(-c3ccccc3)c[nH]2)c1 | – | – | > 30000 | – |
| CCc1ccc(N)cc1Nc1nc(-c2cccnc2)c[nH]1 | inactive | inactive | – | – |
| CCc1ccc([N+](=O)[O-])cc1Nc1nc(-c2cccnc2)c[nH]1 | inactive | inactive | – | – |
